Values after ≈ are worked out from the molar mass of the structure shown.
Columns and labels:
[1] = Oral bioavailability in Sprague-Dawley rat at 25 mg/kg by LC/MS analysis; format: ADME, organism-based; conditions: in vivo
Method in brief: (§1)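 Male Sprague-Dawley rats (180−220 g), n = 4 per route, single iv dose 5 mg/kg or oral gavage 25 mg/kg. Vehicle was 2% DMSO, 4% EtOH, 4% castor oil, 90% H2O. Orbital sinus blood was taken from 2 min to 72 h into heparinized tubes. Plasma levels were measured by LC/MS with propranolol internal standard and analysed by pharmacokinetic modelling.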

[2] = Clearance in Sprague-Dawley rat at 25 mg/kg, po by LC/MS analysis; format: ADME, organism-based; set-up: dose 25 mg/kg, route oral; conditions: in vivo; method in brief: as §1
[3] = Clearance in Sprague-Dawley rat at 5 mg/kg, iv by LC/MS analysis; format: ADME, organism-based; set-up: dose 5 mg/kg, route intravenous; conditions: in vivo; method in brief: as §1
[4] = AUC (0 to infinity) in Sprague-Dawley rat at 25 mg/kg, po by LC/MS analysis; format: ADME, organism-based; set-up: dose 25 mg/kg, route oral, time infinity; conditions: plasma; method in brief: as §1
[5] = AUC (0 to infinity) in Sprague-Dawley rat at 5 mg/kg, iv by LC/MS analysis; format: ADME, organism-based; set-up: time infinity, dose 5 mg/kg, route intravenous; conditions: plasma; method in brief: as §1
[6] = Cmax in Sprague-Dawley rat at 25 mg/kg, po by LC/MS analysis; format: ADME, organism-based; set-up: dose 25 mg/kg, route oral; conditions: in vivo; method in brief: as §1
[7] = Cmax in Sprague-Dawley rat at 5 mg/kg, iv by LC/MS analysis; format: ADME, organism-based; set-up: dose 5 mg/kg, route intravenous; conditions: in vivo; method in brief: as §1
[8] = Thermodynamic aqueous solubility of the compound in PBS buffer at pH 6.8 after 24 hrs by HPLC analysis; format: physicochemical; conditions: for solubility thermodynamic at 24 h: PBS buffer, pH 6.8, read-out: Therm_solubility
Method in brief: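 Compound was shaken in aqueous buffer at pH 6.8 for 24 h at ambient temperature; dissolved concentration was measured by HPLC.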

NCI-H1975 = experiment: Antiproliferative activity against human NCI-H1975 cells expressing EGFR L858R/T790M double mutant after 72 hrs by MTS assay; format: functional, cell-based; conditions: NCI-H1975, 72 h
[9] = molecular target: Epidermal growth factor receptor (Homo sapiens, UniProt P00533, L858R/T790M); experiment: Inhibition of EGFR L858R/T790M double mutant (unknown origin) after 1.5 hrs by FRET-based Z'-Lyte assay; format: protein assay
Epidermal growth factor receptor, sequence (P00533 25-1210 T790M/L858R limits assumed): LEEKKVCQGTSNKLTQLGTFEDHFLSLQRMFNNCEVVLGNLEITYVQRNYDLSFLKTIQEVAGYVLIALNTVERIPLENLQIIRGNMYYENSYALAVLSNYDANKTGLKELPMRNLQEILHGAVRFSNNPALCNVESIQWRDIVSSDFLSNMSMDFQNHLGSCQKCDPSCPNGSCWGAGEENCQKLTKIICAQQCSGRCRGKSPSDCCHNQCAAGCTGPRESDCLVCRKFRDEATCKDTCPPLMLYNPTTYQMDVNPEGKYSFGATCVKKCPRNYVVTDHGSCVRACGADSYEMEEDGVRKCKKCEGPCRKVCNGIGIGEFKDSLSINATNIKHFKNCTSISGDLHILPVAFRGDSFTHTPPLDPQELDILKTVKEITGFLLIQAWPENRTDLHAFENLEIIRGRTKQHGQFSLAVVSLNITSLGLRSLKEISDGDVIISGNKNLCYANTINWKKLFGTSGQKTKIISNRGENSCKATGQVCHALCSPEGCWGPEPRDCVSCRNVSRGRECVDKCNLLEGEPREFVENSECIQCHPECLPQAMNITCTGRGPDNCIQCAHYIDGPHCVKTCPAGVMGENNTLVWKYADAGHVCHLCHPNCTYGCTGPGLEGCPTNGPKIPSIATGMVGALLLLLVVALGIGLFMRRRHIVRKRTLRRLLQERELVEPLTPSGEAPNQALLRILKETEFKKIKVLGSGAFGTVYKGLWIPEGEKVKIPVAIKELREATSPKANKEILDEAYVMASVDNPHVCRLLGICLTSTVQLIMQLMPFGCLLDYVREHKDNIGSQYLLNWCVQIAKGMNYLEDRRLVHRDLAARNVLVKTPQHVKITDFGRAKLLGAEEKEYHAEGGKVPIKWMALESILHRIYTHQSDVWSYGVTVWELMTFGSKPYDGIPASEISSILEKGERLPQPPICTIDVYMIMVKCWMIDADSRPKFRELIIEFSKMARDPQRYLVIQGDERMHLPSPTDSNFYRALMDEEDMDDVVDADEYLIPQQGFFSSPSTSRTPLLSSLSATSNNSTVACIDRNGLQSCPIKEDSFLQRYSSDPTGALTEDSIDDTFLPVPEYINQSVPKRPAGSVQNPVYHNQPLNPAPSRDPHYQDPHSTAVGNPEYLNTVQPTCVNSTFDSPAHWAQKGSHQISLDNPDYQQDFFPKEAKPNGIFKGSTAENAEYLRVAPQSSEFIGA

Structure (SMILES)	bioavailability [1] [%]	CL/F [2] [mL/min/kg]	clearance [3] [mL/min/kg]	AUC(0-inf) [4] [ng·h/mL]	AUC(0-inf) [5] [ng·h/mL]	Cmax [6] [ng/mL]	Cmax [7] [ng/mL]	solubility thermodynamic at 24 h [8] [µg/mL]	IC50 (NCI-H1975) [nM]	IC50 [9] [nM]	Therm solubility ([8]; buffer, pH 6.8, 24 h) [µg/mL]
C=CC(=O)N1CC[C@H](N2C(=O)N(c3ccccc3)Cc3cnc(Nc4ccc(N5CCN(C)CC5)cc4)nc32)C1	54	203	96.7	2310	857	783	1520	976 (≈ 1810 µM)	249	29.1	
C=CC(=O)NC1CCC(N2C(=O)N(Cc3ccccc3)Cc3cnc(Nc4ccc(N5CCN(C)CC5)cc4OC)nc32)CC1 (centres undefined)								18.8 (≈ 30.8 µM)	2680	708	
C=CC(=O)N1CCC(N2C(=O)N(Cc3ccccc3)Cc3cnc(Nc4ccc(N5CCN(C)CC5)cc4OC)nc32)CC1								9.3 (≈ 15.6 µM)	546	144	
C=CC(=O)N1CC[C@H](N2C(=O)N(Cc3ccccc3)Cc3cnc(Nc4ccc(N5CCN(C)CC5)cc4OC)nc32)C1	24	1040	240	418	359	102	784	107 (≈ 184 µM)	279	8.8	
C=CC(=O)N1CC[C@H](N2C(=O)N(c3ccccc3)Cc3cnc(Nc4ccc(C5CCN(C)CC5)cc4)nc32)C1		335		1300		359		310 (≈ 577 µM)	311	16.2	
C=CC(=O)N1CC[C@H](N2C(=O)N(C3CCCC3)Cc3cnc(Nc4ccc(N5CCN(C)CC5)cc4OC)nc32)C1								250 (≈ 446 µM)	679	58.7	
C=CC(=O)N1CC[C@H](N2C(=O)N(c3ccccc3)Cc3cnc(Nc4cccc(N5CCN(C)CC5)c4)nc32)C1	20	565	113	760	746	291	1820	714 (≈ 1330 µM)	523	97.9	
C=CC(=O)N1CC[C@@H](N2C(=O)N(Cc3ccccc3)Cc3cnc(Nc4ccc(N5CCN(C)CC5)cc4OC)nc32)C1								199 (≈ 341 µM)	1550	107	
C=CC(=O)N1CCC[C@H](N2C(=O)N(Cc3ccccc3)Cc3cnc(Nc4ccc(N5CCN(C)CC5)cc4OC)nc32)C1								129 (≈ 216 µM)	1560	204	
C=CC(=O)N1CC[C@H](N2C(=O)N(c3ccccc3)Cc3cnc(Nc4ccc(N5CCN(C)CC5)c(Cl)c4)nc32)C1								214 (≈ 374 µM)	89	35.6	
C=CC(=O)N1CC[C@H](N2C(=O)N(c3ccccc3)Cc3cnc(Nc4ccc(N5CCN(C)CC5)cc4OC)nc32)C1	44	200	86.7	2120	962	613	1790	1540 (≈ 2700 µM)	111	15.2	
C=CC(=O)N1CC[C@H](N2C(=O)N(c3ccccc3)Cc3cnc(Nc4ccc(N5CCN(C)CC5)c(C(F)(F)F)c4)nc32)C1								60.9 (≈ 100 µM)	196	55.5	
C=CC(=O)N1CC[C@H](N2C(=O)N(C(C)C)Cc3cnc(Nc4ccc(N5CCN(C)CC5)cc4OC)nc32)C1								2490 (≈ 4660 µM)	3060	864	
C=CC(=O)N1CC[C@H](N2C(=O)N(c3ccccc3)Cc3cnc(Nc4ccc(N5CCN(C)CC5)c(F)c4)nc32)C1	33	122	40	3480	2120	964	3260	691 (≈ 1240 µM)			
C=CC(=O)N1CCC[C@@H](N2C(=O)N(Cc3ccccc3)Cc3cnc(Nc4ccc(N5CCN(C)CC5)cc4OC)nc32)C1								142 (≈ 237 µM)	437	40.3	
C=CC(=O)NCCN1C(=O)N(Cc2ccccc2)Cc2cnc(Nc3ccc(N4CCN(C)CC4)cc3OC)nc21								96.7 (≈ 174 µM)	> 10000	> 1000	
C=CC(=O)Nc1cccc(N2C(=O)N(Cc3ccccc3)Cc3cnc(Nc4ccc(N5CCN(C)CC5)cc4OC)nc32)c1.CS(=O)(=O)O			53.3		1570		4370				4
C=CC(=O)N1CC[C@H](N2C(=O)N(C)Cc3cnc(Nc4ccc(N5CCN(C)CC5)cc4OC)nc32)C1								1250 (≈ 2470 µM)	1480	525	
C=CC(=O)N1CC[C@H](N2C(=O)N(c3ccccc3)Cc3cnc(Nc4ccc(N5CCN(C)CC5)c(OC)c4)nc32)C1	20	467	91.7	948	949	420	3410	256 (≈ 450 µM)	65	7.2	
C=CC(=O)N1CC[C@H](N2C(=O)N(c3ccccc3)Cc3cnc(Nc4ccccc4)nc32)C1	44	95	41.7	4520	2030	1670	6540	3.5 (≈ 7.95 µM)	1680	235	
C=CC(=O)N1CC[C@H](N2C(=O)N(C3CCCCC3)Cc3cnc(Nc4ccc(N5CCN(C)CC5)cc4OC)nc32)C1								763 (≈ 1330 µM)	654	42.9	
C=CC(=O)N1CC[C@H](N2C(=O)N(c3ccccc3)Cc3cnc(Nc4ccc(CCN5CCN(C)CC5)cc4)nc32)C1	40	382	153	1130	561	232	1410	4350 (≈ 7680 µM)	448	41.3	

— ChEMBL document CHEMBL3085739, “Design, synthesis, and biological evaluation of 2-oxo-3,4-dihydropyrimido[4,5-d]pyrimidinyl derivatives as new irreversible epidermal growth factor receptor inhibitors with improved pharmacokinetic properties” (J Med Chem, 2013)
